ChEMBL document CHEMBL1156296, “Development of novel, highly potent inhibitors of V-RAF murine sarcoma viral oncogene homologue B1 (BRAF): increasing cellular potency through optimization of a distal heteroaromatic group” (J Med Chem, 2010)

Assays:
[1] = biological target: T1, Serine/threonine-protein kinase B-raf (Homo sapiens, UniProt P15056, V600E); assay: Inhibition of human BRAF V600E mutant expressed in baculovirus system
Method in brief: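 Isolated purified V600E BRAF kinase with a 45 min incubation. Enzyme inhibition measured and IC50 derived. Run in triplicate, with one compound measured once.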

[2] = biological target: T1, Serine/threonine-protein kinase B-raf; assay: Inhibition of BRAF V600E mutant ERK phosphorylation in human WM266.4 cells; type: cell-based
Method in brief: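 WM266.4 melanoma cells, which carry mutant V600E BRAF, exposed to inhibitor for 6 h. ERK phosphorylation (pERK) measured and IC50 derived. Run in triplicate, with a few compounds measured once.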

[3] = Growth inhibition of human WM266.4 cells expressing BRAF V600E mutant after 5 days by SRB assay; type: functional; conditions: WM 266-4, 120 h
[4] = Oral bioavailability in BALB/cAnNCrl mouse at 10 mg/kg; type: ADME, organism-based; conditions: in vivo
Method in brief: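 Female BALB/cAnNCrl mice, at least 6 weeks old. The oral arm was gavage at 10 mL/kg in DMSO/water 1:19. The iv arm was 2 mg/kg (~4 μmol/kg) at 10 mL/kg in DMSO/Tween-20/water 10:1:89, sampled at seven or eight points from 5 min to 18 or 24 h. Three mice per time point, terminal cardiac blood, plasma.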

[5] = Half life in BALB/cAnNCrl mouse at 10 mg/kg, po; type: ADME, organism-based; parameters: dose 10 mg/kg, route oral; conditions: in vivo
Method in brief: (§1)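 Female BALB/cAnNCrl mice, at least 6 weeks old, dosed once by oral gavage at 10 mL/kg in DMSO/water 1:19 v/v. Blood was taken at six or eight time points from 15 min to 18 or 24 h, three mice per time point, by terminal cardiac puncture under halothane or isoflurane into heparinized syringes. Plasma was snap frozen and stored at -70 °C.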

[6] = Cmax in BALB/cAnNCrl mouse at 10 mg/kg, po; type: ADME, organism-based; parameters: dose 10 mg/kg, route oral; conditions: in vivo; method in brief: as §1
[7] = Tmax in BALB/cAnNCrl mouse at 10 mg/kg, po; type: ADME, organism-based; parameters: dose 10 mg/kg, route oral; conditions: in vivo; method in brief: as §1
[8] = Growth inhibition of wild type human WM1361 cells after 5 days by SRB assay; conditions: WM1361, 120 h
[9] = Selectivity ratio of GI50 for human WM266.4 cells expressing BRAF V600E mutant to GI50 for human WM1361 cells

T1 sequence (P15056 2-766 V600E limits assumed): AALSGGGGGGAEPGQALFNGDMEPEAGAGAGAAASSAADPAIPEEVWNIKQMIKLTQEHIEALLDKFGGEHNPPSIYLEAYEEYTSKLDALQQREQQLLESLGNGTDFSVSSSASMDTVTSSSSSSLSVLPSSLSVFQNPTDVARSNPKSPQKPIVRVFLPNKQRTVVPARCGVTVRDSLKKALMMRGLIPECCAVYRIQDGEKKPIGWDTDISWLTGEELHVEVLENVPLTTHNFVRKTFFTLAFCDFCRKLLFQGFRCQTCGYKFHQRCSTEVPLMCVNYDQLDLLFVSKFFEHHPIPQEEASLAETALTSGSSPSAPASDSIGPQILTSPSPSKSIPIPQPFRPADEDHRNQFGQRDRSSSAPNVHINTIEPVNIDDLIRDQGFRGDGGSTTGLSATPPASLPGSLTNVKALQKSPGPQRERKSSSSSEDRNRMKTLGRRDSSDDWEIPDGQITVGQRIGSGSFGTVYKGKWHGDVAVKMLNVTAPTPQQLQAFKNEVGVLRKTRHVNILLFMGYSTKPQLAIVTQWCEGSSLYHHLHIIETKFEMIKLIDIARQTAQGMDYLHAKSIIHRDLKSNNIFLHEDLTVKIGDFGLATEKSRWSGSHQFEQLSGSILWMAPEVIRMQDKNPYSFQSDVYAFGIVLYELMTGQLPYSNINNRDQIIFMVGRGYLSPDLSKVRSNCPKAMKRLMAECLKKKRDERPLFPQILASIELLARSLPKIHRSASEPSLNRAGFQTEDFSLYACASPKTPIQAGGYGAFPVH

Row | SMILES | IC50 [1] [nM] | IC50 [2] [nM] | GI50 [3] [nM] | bioavailability [4] [%] | half-life [5] [h] | Cmax [6] [µM] | Tmax [7] [h] | GI50 [8] [nM] | fold change (FC) [9]
1 | Cc1ccc(-n2nc(C(C)(C)C)cc2NC(=O)Nc2ccc(Oc3ccnc4c3[nH]c(=O)n4C)c3ccccc23)cc1 | 6300 | 70 | 1090 |  |  |  |  |  | 
2 | Cc1ccc(-n2nc(C(C)(C)C)cc2NC(=O)Nc2ccc(Oc3ccnc4c3[nH]c(=O)n4C)cc2)cc1 | 1190 | 54 | 27 | 30 | 3.4 | 22.7 | 1 |  | 
3 | Cn1c(=O)n(C)c2c(Oc3ccc(NC(=O)Nc4cc(C(C)(C)C)nn4-c4ccccc4)c(F)c3)ccnc21 | 1090 | 122 | 33 | 59 | 2.1 | 4.44 | 0.5 |  | 
4 | Cc1ccc(-n2nc(C(C)(C)C)cc2NC(=O)Nc2ccc(Oc3ccnc4c3n(C)c(=O)n4C)cc2F)cc1 | 1130 | 52 | 320 | 31 | 9.4 | 8.12 | 0.5 |  | 
5 | CCCn1nc(C(C)(C)C)cc1NC(=O)Nc1ccc(Oc2ccnc3[nH]c(=O)[nH]c23)cc1 | 83 | 10800 | 9500 |  |  |  |  |  | 
6 | Cc1ccc(-n2nc(C(C)(C)C)cc2NC(=O)Nc2ccc(Oc3ccnc4[nH]c(=O)n(C)c34)cc2)cc1 | 202 | 90 | 66 | 34 | 3.4 | 39.6 | 1 |  | 
7 | Cn1c(=O)[nH]c2c(Oc3ccc(NC(=O)Nc4cc(C(C)(C)C)nn4-c4ccccc4)cc3)ccnc21 | 880 | 130 | 61 |  |  |  |  |  | 
8 | CC(C)(C)c1cc(NC(=O)Nc2ccc(Oc3ccnc4[nH]c(=O)[nH]c34)cc2)n(C(C)(C)C)n1 | 1190 | 33000 | 26000 |  |  |  |  |  | 
9 | Cn1c(=O)[nH]c2c(Oc3ccc(NC(=O)Nc4cc(C(C)(C)C)nn4-c4ccccc4)c4ccccc34)ccnc21 | 6900 | 27 | 167 |  |  |  |  |  | 
10 | Cc1ccc(-n2nc(C(F)(F)F)cc2NC(=O)Nc2ccc(Oc3ccnc4[nH]c(=O)n(C)c34)cc2)cc1 | 176 | 3200 | 1890 |  |  |  |  |  | 
11 | Cc1ccc(-n2nc(C(C)(C)C)cc2NC(=O)Nc2ccc(Oc3ccnc4c3n(C)c(=O)n4C)cc2)cc1 | 1800 | 190 | 210 |  |  |  |  |  | 
12 | Cn1nc(C(C)(C)C)cc1NC(=O)Nc1ccc(Oc2ccnc3[nH]c(=O)n(C)c23)c2ccccc12 | 99 | 383 | 161 |  |  |  |  |  | 
13 | Cn1c(=O)[nH]c2nccc(Oc3ccc(NC(=O)Nc4cc(C(C)(C)C)nn4-c4ccc(F)cc4)c4ccccc34)c21 | 313 | 35 | 47 |  |  |  |  |  | 
14 | CC(C)(C)c1cc(NC(=O)Nc2ccc(Oc3ccnc4[nH]c(=O)[nH]c34)c3ccccc23)n(-c2ccccc2)n1 | 510 | 35 | 34 |  |  |  |  |  | 
15 | CNC(=O)c1cc(Oc2ccc(NC(=O)Nc3ccc(Cl)c(C(F)(F)F)c3)cc2)ccn1 [SORAFENIB] |  |  |  |  |  |  |  | 4500 | 1
16 | Cn1nc(C(C)(C)C)cc1NC(=O)Nc1ccc(Oc2ccnc3[nH]c(=O)n(C)c23)cc1 | 84 | 14100 | 4200 |  |  |  |  |  | 
17 | Cc1ccc(-n2nc(C(C)(C)C)cc2NC(=O)Nc2ccc(Oc3ccnc4[nH]c(=O)[nH]c34)cc2F)cc1 | 110 | 40 | 46 | 7 | 5.3 | 7.42 | 1.5 | 790 | 17
18 | CSc1cc(Oc2ccnc3[nH]c(=O)[nH]c23)ccc1NC(=O)Nc1cc(C(C)(C)C)nn1-c1ccc(C)cc1 | 76 | 56 | 16 |  |  |  |  |  | 
19 | Cn1c(=O)[nH]c2nccc(Oc3ccc(NC(=O)Nc4cc(C(C)(C)C)nn4-c4ccccc4)cc3)c21 | 215 | 164 | 145 |  |  |  |  |  | 
20 | CC(C)(C)c1cc(NC(=O)Nc2ccc(Oc3ccnc4[nH]c(=O)[nH]c34)cc2)n(-c2ccc(Cl)cc2)n1 | 140 | 350 | 530 |  |  |  |  |  | 
21 | Cn1c(=O)[nH]c2nccc(Oc3ccc(NC(=O)Nc4cc(C(C)(C)C)nn4-c4ccc(F)cc4)cc3)c21 | 135 | 1360 | 497 |  |  |  |  |  | 
22 | Cc1ccc(-n2nc(C(C)(C)C)cc2NC(=O)Nc2ccc(Oc3ccnc4[nH]c(=O)[nH]c34)c3ccccc23)cc1 | 670 | 14 | 31 |  |  |  |  |  | 

Row | SMILES | IC50 [1] [nM] | IC50 [2] [nM] | GI50 [3] [nM] | bioavailability [4] [%] | half-life [5] [h] | Cmax [6] [µM] | Tmax [7] [h] | GI50 [8] [nM] | fold change (FC) [9]
23 | CC(C)(C)c1cc(NC(=O)Nc2ccc(Sc3ccnc4[nH]c(=O)[nH]c34)cc2)n(-c2ccccc2)n1 | 215 | 70 | 12 |  |  |  |  |  | 
24 | Cn1c(=O)[nH]c2nccc(Oc3ccc(NC(=O)Nc4cc(C(C)(C)C)nn4-c4cccnc4)c4ccccc34)c21 | 790 | 100 | 69 | 5 | 0.8 | 4.21 | 0.5 |  | 
25 | Cn1nc(C(C)(C)C)cc1NC(=O)Nc1ccc(Oc2ccnc3c2[nH]c(=O)n3C)c2ccccc12 | 197 | 470 | 470 |  |  |  |  |  | 
26 | CC(C)(C)c1cc(NC(=O)Nc2ccc(Oc3ccnc4[nH]c(=O)[nH]c34)cc2)n(-c2ccccc2)n1 | 94 | 620 | 390 |  |  |  |  | 3200 | 8
27 | Cn1nc(C(C)(C)C)cc1NC(=O)Nc1ccc(Oc2ccnc3[nH]c(=O)[nH]c23)c2ccccc12 | 11 | 2300 | 670 |  |  |  |  |  | 
28 | Cn1nc(C(C)(C)C)cc1NC(=O)Nc1ccc(Oc2ccnc3[nH]c(=O)[nH]c23)cc1 | 33 | 28000 | 12900 |  |  |  |  |  | 
29 | Cc1cc(NC(=O)Nc2ccc(Oc3ccnc4[nH]c(=O)[nH]c34)cc2)n(-c2ccc(Cl)cc2)n1 | 290 | 70000 | 21000 |  |  |  |  |  | 
30 | CC(C)(C)c1csc(NC(=O)Nc2ccc(Oc3ccnc4[nH]c(=O)[nH]c34)cc2)n1 | 7800 |  | 10400 |  |  |  |  |  | 
31 | CC(C)(C)c1cc(NC(=O)Nc2ccc(Oc3ccnc4[nH]c(=O)[nH]c34)cc2)n(-c2ccc(F)cc2F)n1 | 104 | 1190 | 1230 |  |  |  |  |  | 
32 | Cn1c(=O)[nH]c2nccc(Oc3ccc(NC(=O)Nc4cc(C5CC5)nn4-c4ccccc4)cc3)c21 | 143 | 18200 | 3700 |  |  |  |  |  | 
33 | CC(C)(C)c1cc(NC(=O)Nc2ccc(Oc3ccnc4[nH]c(=O)[nH]c34)cc2)n(-c2ccc(F)cc2)n1 | 124 | 411 | 540 |  |  |  |  |  | 
34 | Cc1ccc(-n2nc(C(C)(C)C)cc2NC(=O)Nc2ccc(Oc3ccnc4c3[nH]c(=O)n4C)cc2F)cn1 | 530 | 62 | 240 | 17 | 12.6 | 18 | 0.25 |  | 
35 | Cc1ccc(-n2nc(C(C)(C)C)cc2NC(=O)Nc2ccc(Sc3ccnc4[nH]c(=O)[nH]c34)cc2)cc1 | 2200 | 234 | 259 |  |  |  |  |  | 
36 | Cn1c(=O)[nH]c2nccc(Oc3ccc(NC(=O)Nc4cc(C(C)(C)C)nn4-c4cccnc4)cc3)c21 | 390 | 830 | 590 |  |  |  |  |  | 
37 | O=C(Nc1ccc(Oc2ccnc3[nH]c(=O)[nH]c23)cc1)Nc1nnc(C2CCCO2)s1 (stereo not given) | 170 | 58000 | 48900 |  |  |  |  |  | 
38 | CC(C)(C)c1cc(NC(=O)Nc2ccc(Oc3ccnc4[nH]c(=O)[nH]c34)cc2)n(Cc2ccccc2)n1 | 147 | 13400 | 10100 |  |  |  |  |  | 
39 | CC(C)(C)c1cc(NC(=O)Nc2ccc(Oc3ccnc4[nH]c(=O)[nH]c34)cc2)n(-c2ccccn2)n1 | 210 | 6400 | 3400 |  |  |  |  |  | 
40 | CC(C)c1cc(NC(=O)Nc2ccc(Oc3ccnc4[nH]c(=O)[nH]c34)cc2)n(-c2ccccc2)n1 | 42 | 1970 | 1170 |  |  |  |  |  | 
41 | CC(C)(C)c1cc(NC(=O)Nc2ccc(Oc3ccnc4[nH]c(=O)[nH]c34)cc2F)n(-c2ccccc2)n1 | 75 | 135 | 39 | 24 | 2.8 | 15 | 0.25 | 660 | 17
42 | Cn1nc(C(C)(C)C)cc1NC(=O)Nc1ccc(Oc2ccnc3c2[nH]c(=O)n3C)cc1 | 258 | 2900 | 1920 |  |  |  |  |  | 
43 | CC(C)(C)c1cc(NC(=O)Nc2ccc(Oc3ccnc4[nH]c(=O)[nH]c34)c3ccccc23)n(-c2ccc(F)cc2)n1 | 240 | 203 | 20 |  |  |  |  |  | 
